Published values pooled from the literature.
Compare with care: the assays were run in different laboratories.
Effect on: cell growth or viability

| Structure (SMILES) | cell line | test | setting | endpoint | value |
| --- | --- | --- | --- | --- | --- |
| O=C(Nc1ccccc1/N=c1\cc(-c2ccc3c(c2)OCO3)oc2ccccc12)N1CCOCC1 | MCF7 | CCK-8 | 1 µM | inhibition | 12.9% |
| O=C(Nc1ccc(Cl)cc1)Nc1cccc(-c2cn(Cc3cccc(Br)c3)nn2)c1 | MCF7 | CCK-8 | 50 µM, 48 h | viability | 85.3% |
| COc1ccc2/c(=N/c3ccccc3NC(=O)[C@H](C)N)cc(-c3ccc4c(c3)OCCO4)oc2c1 | MCF7 | CCK-8 | 1 µM | inhibition | 8.55% |
| O=C(C[C@@H](C(F)F)n1ccc(F)n1)N1CCC(O)(Cn2cnc3c(cnn3-c3ccc(F)cc3)c2=O)CC1 | CAPAN-1 | SRB | 27.43 nM, 5 days | viability | 66.3% |
| COc1ccc(NC(=O)Nc2cccc(-c3cn(Cc4ccc(C)cc4)nn3)c2)cc1 | MCF7 | CCK-8 | 50 µM, 48 h | viability | 104% |
| COc1ccc2/c(=N/c3ccccc3NC(=O)[C@@H](N)C(C)(C)C)cc(-c3ccc4c(c3)OCO4)oc2c1 | MCF7 | CCK-8 | 1 µM | inhibition | 14.2% |
| O=C(NCc1cn(Cc2ccc(Br)cc2)nn1)Nc1ccc(Cl)cc1 | MCF7 | CCK-8 | 50 µM, 72 h | viability | 91.2% |
| Cc1ccccc1Cn1cc(-c2cccc(NC(=O)Nc3ccc(F)cc3)c2)nn1 | MCF7 | CCK-8 | 50 µM, 48 h | viability | 100% |
| O=C(Nc1ccc(Cl)cc1)Nc1ccc(-c2cn(Cc3ccc(Br)cc3)nn2)cc1 | MCF7 | CCK-8 | 50 µM, 48 h | viability | 93.7% |
| CCc1nc(C(N)=O)c(Nc2ccc(N3CCC(N4CCN(C)CC4)CC3)c(OC)c2)nc1NC1CCOCC1 | NOMO-1 | – | 72 h | GI50 | 2.54 µM |
| O=C(Nc1ccc(Cl)cc1)Nc1ccc(-c2cn(Cc3ccc(Cl)cc3)nn2)cc1 | MCF7 | CCK-8 | 50 µM, 72 h | viability | 98% |
| Cc1n[nH]c2ccc3nc(-c4ccc(C(=O)NCCN(C)C)cc4)c4c(c3c12)CCCCC4 | NOMO-1 | – | 72 h | GI50 | 3.08 µM |
| COc1ccc(NC(=O)Nc2cccc(-c3cn(Cc4ccccc4C)nn3)c2)cc1 | MCF7 | CCK-8 | 50 µM, 72 h | viability | 72.3% |
| COc1ccc2/c(=N/c3ccccc3NC(=O)[C@@H](N)CO)cc(-c3ccc4c(c3)OCCO4)oc2c1 | MCF7 | CCK-8 | 1 µM | inhibition | 8.55% |
| COc1ccc(NC(=O)Nc2ccc(-c3cn(Cc4ccc(Br)cc4)nn3)cc2)cc1 | MCF7 | CCK-8 | 50 µM, 48 h | viability | 98.4% |
| NCCC(=O)Nc1ccccc1/N=c1\cc(-c2ccc3c(c2)OCO3)oc2ccccc12 | MCF7 | CCK-8 | 1 µM | inhibition | -5.6% |
| O=C(Nc1ccc(Cl)cc1)Nc1ccc(-c2cn(Cc3cccc(Cl)c3)nn2)cc1 | MCF7 | CCK-8 | 50 µM, 72 h | viability | 98.2% |
| COc1ccc2/c(=N/c3ccccc3NC(=O)[C@@H](N)C(C)(C)C)cc(-c3ccc4c(c3)OCCO4)oc2c1 | MCF7 | CCK-8 | 1 µM | inhibition | 8.1% |
| Cc1n[nH]c2ccc3nc(-c4ccc(C(=O)NCCN(C)C)cc4)c4c(c3c12)CCCC4 | NOMO-1 | – | 72 h | GI50 | 1.05 µM |
| O=C(NCc1cn(Cc2ccc(Cl)cc2)nn1)Nc1ccc(Cl)cc1 | MCF7 | CCK-8 | 50 µM, 48 h | viability | 80.8% |
| O=C(Nc1ccccc1/N=c1\cc(-c2ccc3c(c2)OCCO3)oc2cc(F)ccc12)N1CCOCC1 | MCF7 | CCK-8 | 1 µM | inhibition | 16.7% |
| O=C(Nc1ccc(Cl)cc1)Nc1cccc(-c2cn(Cc3cccc(Cl)c3)nn2)c1 | MCF7 | CCK-8 | 50 µM, 48 h | viability | 92.3% |
| COc1ccc(NC(=O)NCc2cn(Cc3ccc(C)cc3)nn2)cc1 | MCF7 | CCK-8 | 50 µM, 72 h | viability | 101% |
| CN(C)CCNC(=O)c1ccc(-c2nc3ccc4[nH]ncc4c3c3c2CCCCC3)c(F)c1 | NOMO-1 | – | 72 h | GI50 | 1.33 µM |
| Nc1ccccc1/N=c1\cc(-c2ccc3c(c2)OCO3)oc2ccccc12 | MCF7 | CCK-8 | 1 µM | inhibition | 7.65% |
| CC(C)(C)c1cc(NC(=O)Nc2ccc(-c3cn4c(n3)sc3cc(OCCN5CCOCC5)ccc34)cc2)no1 | NOMO-1 | – | 72 h | GI50 | > 10 µM |
| COc1ccc(NC(=O)NCc2cn(Cc3ccccc3C)nn2)cc1 | MCF7 | CCK-8 | 50 µM, 48 h | viability | 96.3% |
